{"data": "Results gathered from unrelated publications", "target": "Serine/threonine-protein kinase PAK 2 (PAK2, Homo sapiens, UniProt Q13177)", "note": "Compare with care: the assays were run in different laboratories."}
{"SMILES": "O=C1Nc2ccc(Cl)cc2C1=Cc1cc(Cl)c(O)c(Cl)c1", "read-out": "cell-free assay", "concentration": "0.5 µM", "measurement": "remaining signal", "value": "96.8%"}
{"SMILES": "CSc1nc(C)c(-c2ccnc(Nc3ccc(N4CCOCC4)cc3)c2)[nH]1", "read-out": "enzyme activity", "action": "inhibitor", "concentration": "10 µM", "measurement": "inhibition", "value": "1.4%"}
{"SMILES": "CC(C)(C)c1nc2c(s1)c1nc(N)ncc1c1ccc(NS(=O)(=O)c3c(F)cccc3F)c(F)c12", "read-out": "enzyme activity", "action": "inhibitor", "technique": "radiometric", "concentration": "1 µM", "measurement": "remaining activity", "value": "102%"}
{"SMILES": "CSc1cccnc1N1CCN(Cc2nc3ccccc3[nH]2)CC1", "read-out": "cell-free assay", "technique": "competition with immobilised ligand", "concentration": "1 µM", "measurement": "remaining binding", "value": "100%"}
{"SMILES": "FC(F)(F)Oc1cccc(-c2cnc3ccc(-c4ccncc4)nn23)c1", "read-out": "enzyme activity", "action": "inhibitor", "technique": "radiometric", "concentration": "5 µM", "measurement": "activity vs control", "value": "88%"}
{"SMILES": "Cc1ccc(Nc2nccc(N(C)c3ccc4c(C)n(C)nc4c3)n2)cc1S(N)(=O)=O", "read-out": "enzyme activity", "action": "inhibitor", "concentration": "0.3 µM", "measurement": "inhibition", "value": "1%"}
{"SMILES": "COc1ccc2c(c1)O[C@H](c1ccc(OC)c(OC)c1)C[C@@H]2NC(=O)C1(c2ccc3c(c2)OC(F)(F)O3)CC1", "read-out": "cell-free assay", "technique": "competition with immobilised ligand", "concentration": "1 µM", "measurement": "remaining binding", "value": "100%"}
{"SMILES": "CCN(CC)CCNC(=O)c1c(C)[nH]c(/C=C2\\C(=O)Nc3ccc(F)cc32)c1C", "read-out": "enzyme activity", "action": "inhibitor", "concentration": "0.3 µM", "measurement": "inhibition", "value": "-8%"}
{"SMILES": "CC(C)CC(=O)N1CCc2nc(-c3ccc(Br)cc3)nc(N(C)Cc3ccccc3)c2C1", "read-out": "cell-free assay", "technique": "competition with immobilised ligand", "concentration": "0.1 µM", "measurement": "remaining binding", "value": "100%"}
{"SMILES": "CCCOc1ccc(OC)c(F)c1C(=O)c1ccc(C(=O)N[C@@H]2CNC[C@H]2NC(=O)c2ccc3[nH]ncc3c2)cc1", "read-out": "enzyme activity", "action": "inhibitor", "concentration": "10 µM", "measurement": "remaining activity", "value": "74%"}
{"SMILES": "CCN(CC)c1ccc(C2=NNC(=O)CC2C)cc1[N+](=O)[O-] (centres unmarked)", "read-out": "enzyme activity", "action": "inhibitor", "concentration": "10 µM", "measurement": "remaining activity", "value": "98%"}
{"SMILES": "Nc1ncnc2occ(-c3ccc(NC(=O)Nc4cc(C(F)(F)F)ccc4F)cc3)c12", "read-out": "cell-free assay", "action": "inhibitor", "concentration": "20 µM", "measurement": "remaining signal", "value": "60%"}
{"SMILES": "Cc1ccc(C(=O)NCc2ccsc2)cc1C#Cc1cn(C(C)C)c2ncnc(N)c12", "read-out": "enzyme activity", "action": "inhibitor", "concentration": "1 µM", "measurement": "activity vs control", "value": "79%"}
{"SMILES": "COc1cc(Cl)c(C(=O)N[C@@H](CN[C@H]2CC[C@@H](N)CC2)Cc2ccc(C#N)cc2)cc1-c1ccc(CN[C@H](C)c2ccc(C)cc2)o1", "read-out": "enzyme activity", "action": "inhibitor", "concentration": "1 µM", "measurement": "remaining activity", "value": "98%"}
{"SMILES": "Nc1cnc(N2CCc3cc(S(=O)(=O)Nc4c(F)cc(Cl)cc4F)cc(N4CCCC4=O)c32)nc1", "read-out": "cell-free assay", "technique": "competition with immobilised ligand", "concentration": "1 µM", "measurement": "remaining binding", "value": "78%"}
{"SMILES": "FC(F)c1nc2ccccc2n1-c1nc(N2CCOCC2)nc(N2CCOCC2)n1", "read-out": "enzyme activity", "action": "inhibitor", "concentration": "10 µM", "measurement": "remaining activity", "value": "100%"}
{"SMILES": "COc1cc(Nc2cnc(C#N)c(O[C@H](C)CN(C)C)n2)ncc1-c1cnn(C)c1", "read-out": "enzyme activity", "action": "inhibitor", "technique": "radiometric", "concentration": "1 µM", "measurement": "remaining activity", "value": "100%"}
{"SMILES": "O=C(Nc1cnn(-c2csc(C(=O)NC3COC3)c2)c1)Nc1ccccc1Cl", "read-out": "enzyme activity", "action": "inhibitor", "concentration": "5 µM", "measurement": "remaining activity", "value": "90.1%"}
{"SMILES": "CNCc1ccc(-c2cc(-c3nc(-c4ccc(S(=O)(=O)C(C)C)cc4)cnc3N)on2)cc1", "read-out": "enzyme activity", "action": "inhibitor", "concentration": "2 µM", "measurement": "inhibition", "value": "6%"}
{"SMILES": "N#CCCc1ccc2c(c1)-c1[nH]c3ccc([N+](=O)[O-])cc3c1CC(=O)N2", "read-out": "cell-free assay", "concentration": "0.5 µM", "measurement": "remaining signal", "value": "55.6%"}
{"SMILES": "Cn1c(=O)n(-c2ccc(C(C)(C)C#N)cc2)c2c3cc(-c4cnc5ccccc5c4)ccc3ncc21", "read-out": "enzyme activity", "action": "inhibitor", "concentration": "10 µM", "measurement": "remaining activity", "value": "87%"}
{"SMILES": "CS(=O)(=O)Nc1cccc(-c2csc(NC(=O)CSc3nc4nccnc4c(=O)n3CCc3ccccc3)n2)c1", "read-out": "enzyme activity", "action": "inhibitor", "concentration": "10 µM", "measurement": "inhibition", "value": "3%"}
{"SMILES": "C=CC(=O)Nc1cc(Nc2nccc(Nc3cc(Cl)c(F)cc3C(C)(C)O)n2)c(OC)cc1N1CC[C@@H](N(C)C)C1", "read-out": "enzyme activity", "action": "inhibitor", "concentration": "1 µM", "measurement": "inhibition", "value": "5%"}
{"SMILES": "CO[C@@H](C)c1c(Nc2ccc([C@H](N(C)C(=O)C3CCS(=O)(=O)CC3)C(F)(F)F)cc2)cnc2cc(Cl)nn12", "read-out": "cell-free assay", "technique": "competition with immobilised ligand", "concentration": "1 µM", "measurement": "remaining binding", "value": "76%"}
{"SMILES": "CC/C(=N\\NC(=O)NCc1cccc(O)c1)c1ccc(O)c(C)c1O", "read-out": "enzyme activity", "action": "inhibitor", "concentration": "0.1 µM", "measurement": "inhibition", "value": "3%"}
{"SMILES": "Cc1nc(N2CC[C@@H](O)C2)ncc1-c1cc(C(F)(F)F)cc2[nH]ncc12", "read-out": "cell-free assay", "technique": "competition with immobilised ligand", "concentration": "1 µM", "measurement": "remaining binding", "value": "100%"}
{"SMILES": "Clc1ccc(Nc2nnc(Cc3ccncc3)c3ccccc23)cc1", "read-out": "cell-free assay", "concentration": "0.5 µM", "measurement": "remaining signal", "value": "101%"}
{"SMILES": "COc1cc2ncnc(Nc3ccc(Oc4ccccc4)c(C)c3C)c2cc1OC", "read-out": "enzyme activity", "action": "inhibitor", "concentration": "1 µM", "measurement": "inhibition", "value": "7%"}
{"SMILES": "O=S(=O)(NC1CCC(c2cc(F)ccc2F)(S(=O)(=O)c2ccc(Cl)cc2)CC1)C(F)(F)F (centres unmarked)", "read-out": "cell-free assay", "technique": "competition with immobilised ligand", "concentration": "1 µM", "measurement": "remaining binding", "value": "100%"}
{"SMILES": "COc1cc(/C=C/C(=O)CC(=O)/C=C/c2ccc(O)c(OC)c2)ccc1O", "read-out": "enzyme activity", "action": "inhibitor", "concentration": "1 µM", "measurement": "activity vs control", "value": "84%"}
{"SMILES": "Cc1c(NC(=O)c2cc(C(N)=O)nc3cc(F)ccc23)c(C(F)(F)F)nn1Cc1ccc(C#N)cc1", "read-out": "cell-free assay", "technique": "competition with immobilised ligand", "concentration": "1 µM", "measurement": "remaining binding", "value": "88%"}
{"SMILES": "CNC(=O)c1cc(Oc2ccc(NC(=O)Nc3ccc(Cl)c(C(F)(F)F)c3)cc2)ccn1", "read-out": "cell-free assay", "concentration": "0.5 µM", "measurement": "remaining signal", "value": "101%"}
